Values after ≈ are worked out from the molar mass of the structure shown.
Tests used:
Type in all cases: functional
[1] = Ratio of MIC for Mycobacterium tuberculosis H37Rv SRI 1345 to MIC for rifampicin resistant Mycobacterium tuberculosis SRI 1367
How it was run: (§1)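 MIC in µg/mL, retested on susceptible H37Rv (SRI 1345) in the same panel as single-drug-resistant strains: isoniazid-, rifampin- and ofloxacin-resistant. Percent inhibition recorded at the MIC concentration. Ratio taken as MIC H37Rv / MIC resistant strain.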

[2] = tested on: Mycobacterium tuberculosis; test: Antimicrobial activity against isoniazid resistant Mycobacterium tuberculosis SRI 1369 after 7 days; details: SRI 1369, 168 h; how it was run: as §1
[3] = tested on: Mycobacterium tuberculosis; test: Antimicrobial activity against ofloxacin resistant Mycobacterium tuberculosis SRI 4000 assessed as growth inhibition at MIC after 7 days; how it was run: as §1
[4] = tested on: Mycobacterium tuberculosis; test: Antimicrobial activity against isoniazid resistant Mycobacterium tuberculosis SRI 1369 assessed as growth inhibition at MIC after 7 days; how it was run: as §1
[5] = Ratio of MIC for Mycobacterium tuberculosis H37Rv SRI 1345 to MIC for ofloxacin resistant Mycobacterium tuberculosis SRI 4000; how it was run: as §1
[6] = tested on: Mycobacterium tuberculosis; test: Antimicrobial activity against ofloxacin resistant Mycobacterium tuberculosis SRI 4000 after 7 days; details: SRI 4000, 168 h; how it was run: as §1
[7] = tested on: Mycobacterium tuberculosis; test: Antimicrobial activity against rifampicin resistant Mycobacterium tuberculosis SRI 1367 after 7 days; details: SRI 1367, 168 h; how it was run: as §1
[8] = tested on: Mycobacterium tuberculosis; test: Antimicrobial activity against rifampicin resistant Mycobacterium tuberculosis SRI 1367 assessed as growth inhibition at MIC after 7 days; how it was run: as §1
[9] = Ratio of MIC for Mycobacterium tuberculosis H37Rv SRI 1345 to MIC for isoniazid resistant Mycobacterium tuberculosis SRI 1369; how it was run: as §1

Compound	Ratio [1]	MIC [2] [µg/mL]	growth inhibition (GI) [3] [%]	growth inhibition (GI) [4] [%]	Ratio [5]	MIC [6] [µg/mL]	MIC [7] [µg/mL]	growth inhibition (GI) [8] [%]	Ratio [9]
COC(=O)c1c(C(F)(F)F)[n+]([O-])c2ccc(N3CCN(c4ccc(F)cc4)CC3)cc2[n+]1[O-]	8	0.19 (≈ 0.407 µM)	81	51	8	0.19 (≈ 0.407 µM)	0.19 (≈ 0.407 µM)	73	8
O=C(c1ccco1)c1c(C(F)(F)F)[n+]([O-])c2cc(Cl)c(N3CCOCC3)cc2[n+]1[O-]	4	0.5 (≈ 1.13 µM)	76	78	8	0.25 (≈ 0.563 µM)	0.5 (≈ 1.13 µM)	66	4
CC(=O)c1c(C(F)(F)F)[n+]([O-])c2cc(F)c(N3CCCCC3)cc2[n+]1[O-]		0.25 (≈ 0.67 µM)	84	57		0.25 (≈ 0.67 µM)	0.25 (≈ 0.67 µM)	68	
Cc1c(C(=O)/C=C/c2ccccc2)[n+]([O-])c2cc(Cl)ccc2[n+]1[O-]	4	1 (≈ 2.93 µM)	100	64	4	0.5 (≈ 1.47 µM)	0.5 (≈ 1.47 µM)	51	2
CO[C@H]1/C=C/O[C@@]2(C)Oc3c(C)c(O)c4c(O)c(c(/C=N/N5CCN(C)CC5)c(O)c4c3C2=O)NC(=O)/C(C)=C\C=C\[C@H](C)[C@H](O)[C@@H](C)[C@@H](O)[C@@H](C)[C@H](OC(C)=O)[C@@H]1C [RIFAMPIN]		0.05 (≈ 0.0608 µM)	53	72		0.195 (≈ 0.237 µM)			
NNC(=O)c1ccncc1 [ISONIAZID]							0.02 (≈ 0.146 µM)	55	
CC(=O)c1c(C(F)(F)F)nc2cc(F)c(N3CCSCC3)cc2[n+]1[O-]	2	0.75 (≈ 2 µM)	62	89	4	0.19 (≈ 0.506 µM)	0.38 (≈ 1.01 µM)	75	1

Reference: ChEMBL document CHEMBL3792280, “Design and synthesis of novel quinoxaline derivatives as potential candidates for treatment of multidrug-resistant and latent tuberculosis” (Bioorg Med Chem Lett, 2016)
